Screens as filed in PubChem BioAssay.
Only some compounds are listed: those with a hit (about 2.9% of all), similar ones and a draw of the others.
SENP1 FRET inh = human SENP1 catalytic domain inhibitors, primary screen, biochemical, FRET, uHTS; Sentrin-specific protease 1 (Homo sapiens), Q9P0U3; recombinant SENP1 catalytic domain, CyPet-SUMO1-YPet FRET cleavage; inhibition, % at 10 µM; hit rate 0.21% among 360,000; AID 624204, 2012;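 active = inhibition at least 30% at 10 µM, raw YFP signal under a set limit, fluorescence ratio 0.5 to 1.5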;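 also: 0% = enzyme with DMSO and 100% = no enzyme wells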
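Test system: hSENP1 catalytic domain, recombinant; Amount: 20 pM final SENP1 enzyme; Medium: Tris pH 8 buffer plus EDTA, NaCl, BME, BSA, NP40, catalase; Schedule: 50 min enzyme reaction, room temperature, light-protected; Technique: FRET fluorescence in CFP and YFP emission channels; Controls: no-enzyme wells low, DMSO-plus-enzyme wells high control.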
HSP90 refold inh = HSP90 inhibitors, primary screen, cell lysate, luminescence; Heat shock protein HSP 90 (rabbit reticulocyte lysate; luciferase refolding); Rabbit reticulocyte lysate, luciferase refolding luminescence, 3 h; hit rate 0.91% among 290,000; AID 1789, 2009; inhibition, % at 5.6 µM;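 active = inhibition above the screen-wide mean plus 3 SD, computed separately per campaign, cut at about 16% in these data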;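 also: 0% = DMSO wells and 100% = 60 µM geldanamycin wells; inhibitors lower the luminescence because luciferase stays unfolded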
SENP6 block = SENP6 protease inhibitors, primary screen, biochemical, luminescence, uHTS; AID 2599, 2010; hit rate 1.8% among 330,000; Sentrin-specific protease 6 (Homo sapiens), Q9GZR1; inhibition, % at 10 µM; Recombinant SENP6 catalytic domain, aminoluciferin luminescence;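 active = inhibition above about 50% at the single tested dose, limit read from the data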;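 also: plate controls were DMSO wells with enzyme for no effect and DMSO wells lacking enzyme for full effect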
SENP8 block-1 = human SENP8 protease inhibitors, primary screen, biochemical, fluorescence, Nedd8 protein substrate, uHTS. Sentrin-specific protease 8 (Homo sapiens), Q96LD8. recombinant SENP8. inhibition, % at 20 µM. hit rate 0.64% among 360,000. AID 602440, 2012; in the data active = inhibition mostly above about 40%, no sharp cut-off; inactive = mostly below about 27%
Target sequence (Q96LD8 whole entry, looked up): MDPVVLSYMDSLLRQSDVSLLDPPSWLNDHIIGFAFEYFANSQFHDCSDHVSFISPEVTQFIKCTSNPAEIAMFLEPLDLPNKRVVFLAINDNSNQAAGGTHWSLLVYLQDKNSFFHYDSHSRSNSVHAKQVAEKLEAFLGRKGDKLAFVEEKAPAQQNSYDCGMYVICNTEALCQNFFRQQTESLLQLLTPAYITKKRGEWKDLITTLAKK
SENP7 inh = SENP7 protease inhibitors, primary screen, biochemical, luminescence, uHTS; Sentrin-specific protease 7 (Homo sapiens), Q9BQF6; recombinant SENP7, Z-RLRGG-aminoluciferin luminescence, 40 min; inhibition, % at 5 µM; hit rate 1.5% among 330,000;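 active = inhibition above about 50% at the single test dose, limit read from the data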;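 also: plate controls were DMSO with enzyme for no effect and no enzyme buffer wells for full effect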
Target sequence (Q9BQF6 706-1050 limits assumed): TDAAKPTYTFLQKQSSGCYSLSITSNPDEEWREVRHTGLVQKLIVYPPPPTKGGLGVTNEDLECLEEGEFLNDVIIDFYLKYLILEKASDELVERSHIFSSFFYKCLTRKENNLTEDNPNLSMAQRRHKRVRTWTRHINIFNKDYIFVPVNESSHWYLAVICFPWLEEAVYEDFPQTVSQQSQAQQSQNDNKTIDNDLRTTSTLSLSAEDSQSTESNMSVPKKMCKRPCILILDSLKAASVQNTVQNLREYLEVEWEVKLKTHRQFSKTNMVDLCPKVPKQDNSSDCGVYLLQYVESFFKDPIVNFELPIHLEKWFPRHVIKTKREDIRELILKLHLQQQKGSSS
SENP8 block-2 = SENP8 protease inhibitors, primary screen, biochemical, luminescence; Sentrin-specific protease 8 (Homo sapiens), Q96LD8; purified SENP8, Z-RLRGG-aminoluciferin cleavage; inhibition, % at 10 µM; hit rate 1.2% among 330,000; AID 2540, 2010; in the data active = inhibition above about 50%
SENP8 conf = SENP8 protease inhibitors, retest, confirmation, biochemical, luminescence, single concentration. shares compounds with SENP7 inh. Recombinant SENP8, Z-RLRGG-aminoluciferin luminescence, 60 min. inhibition, % at 12.5 µM. hit rate 40% among 6,200. AID 488912, 2010;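 active = mean inhibition across replicates above about 50%, limit read from the data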
SENP6 confirm = SENP6 protease inhibitors, confirmation, biochemical, luminescence, single concentration. shares compounds with SENP7 inh. recombinant SENP6, Z-RLRGG-aminoluciferin luminescence. inhibition, % at 12.5 µM. hit rate 58% among 6,200
SENP7 conf = SENP7 protease inhibitors, retest, confirmation, biochemical, luminescence, single concentration; hit rate 69% among 6,200; recombinant SENP7, Z-RLRGG-aminoluciferin luminescence, 40 min; inhibition, % at 12.5 µM; shares compounds with SENP7 inh
Casp3 select = caspase-3 protease inhibitors, confirmation, selectivity assay for SENP inhibitor project, biochemical, single concentration; AID 488918, 2010; purified caspase-3, Z-DEVD-aminoluciferin luminescence, 60 min; hit rate 60% among 6,200; inhibition, % at 12.5 µM; shares compounds with SENP7 inh;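 active = mean inhibition above about 50%, limit read from the data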;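 also: plate controls were enzyme with DMSO for no effect and wells without caspase-3 for full effect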
SENP luc ctr = interferes with luciferase luminescence in SENP counter-screen; shares compounds with SENP7 inh; Pre-incubated SENP8/Z-RLRGG-aminoluciferin, luciferase luminescence interference; inhibition, % at 12.5 µM; hit rate 39% among 6,200; AID 488919;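 active = mean inhibition above about 50% when retested at one dose, limit read from the data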;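 also: plate controls were DMSO wells with completed reaction for no effect and substrate without enzyme for full effect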
An asterisk follows results filed as active; x = no result shown.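 The calls were made as follows, unless noted: active = mean inhibition above about 50% in the one-dose retest (limit read from the data); inactive = the rest.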

SMILES	SENP1 FRET inh	HSP90 refold inh	SENP6 block	SENP8 block-1	SENP7 inh	SENP8 block-2	SENP8 conf	SENP6 confirm	SENP7 conf	Casp3 select	SENP luc ctr
Nc1ccc(-n2c(N)c(C(=O)NCc3ccc4c(c3)OCO4)c3nc4ccccc4nc32)cc1	-63	2	8	-406	2	2	x	x	x	x	x
Cc1ccc(/C=C2\SC(=S)N(CCCC(=O)N3CCOCC3)C2=O)cc1	1	6	84*	11	84*	84*	90*	89*	97*	72*	75*
Cc1ccc(-c2cn(-c3ccccc3F)c(=S)[nH]2)cc1	-1	3	-7	11	6	-4	x	x	x	x	x
COc1ccc2nc3cccc(OC)c3nc2c1	-13	-2	73*	16	30	28	-6	-3	42	51*	0
O=C(NCC1CCCO1)c1ccc(N2CCCCC2)c([N+](=O)[O-])c1 (stereo not given)	1	0	1	16	-5	-1	x	x	x	x	x
COC(=O)c1ccccc1NC(=O)N1c2ccccc2Sc2ccccc21	-2	-1	12	8	1	1	x	x	x	x	x
CCc1cccc(CC)c1N1C(=O)C2=C(SCCCS2)C1=O	-31	x	x	15	x	x	x	x	x	x	x
Nc1ccc(-c2cc3ccccc3c(=O)o2)cc1	-25	x	53*	-478	26	41	44	45	77*	55*	1
O=C(c1ccco1)c1coc2c1cc(O)c1ccccc12	1	-1	60*	21	20	-5	-14	7	-1	1	-3
O=c1oc2ccccc2c(NC(c2ccccc2)c2ccccc2)c1[N+](=O)[O-]	0	-1	-20	13	-11	-11	x	x	x	x	x
O=C(CC(=O)Nc1ccccc1[N+](=O)[O-])Nc1ccccc1[N+](=O)[O-]	3	2	-3	18	9	-3	x	x	x	x	x
C#CCOCCOCCOCCNc1nc(N2CCN(C(=O)[C@H](Cc3ccc(O)cc3)n3cc([C@@H](N)C(C)CC)nn3)CC2)nc(N2CCN(C(=O)[C@H](Cc3cc4ccccc4[nH]3)n3cc([C@@H](N)C(C)CC)nn3)CC2)n1 (stereo not given in full)	-20	11	0	-7	-10	-6	x	x	x	x	x
CCOC(=O)COc1ccc(-c2nnc(-c3ccccc3)o2)cc1	1	-1	79*	-35	74*	26	49	49	68*	72*	14
O=C(NN/C(=N/S(=O)(=O)c1ccc(Cl)cc1)c1ccccc1)c1ccc(O)cc1	0	3	96*	-60	97*	95*	73*	63*	89*	87*	88*
CC(C)CN(C(=O)COC(=O)CNC(=O)c1ccccc1)c1c(N)n(Cc2ccccc2)c(=O)[nH]c1=O	-3	x	5	-2	0	12	x	x	x	x	x
O=C(c1cccc(Br)c1)c1coc2ccc(O)cc12	1	x	86*	18	72*	84*	56*	73*	95*	51*	24
COCC(C)NC(=O)c1cc2cccc([N+](=O)[O-])c2[nH]1 (stereo not given)	0	-2	-6	12	-8	-17	x	x	x	x	x
Cc1ccnc(NC(=O)Nc2cccc(F)c2)n1	4	-1	28	9	67*	44	30	31	57*	61*	12
O=C(Nc1ccc(NC(=O)c2ccco2)c(Cl)c1)c1ccc2c(c1)OCCO2	3	-1	4	-4	10	-19	x	x	x	x	x
CCCC(=O)Nc1ccc(C#Cc2ccccc2)cc1	-4	-4	45	11	51*	6	2	13	19	13	2
COc1cc(C(=O)O/N=C(\N)c2ccccn2)cc(OC)c1OC	2	-2	-3	4	2	7	x	x	x	x	x
Nc1c(C(=O)NCc2ccc3c(c2)OCO3)c2nc3ccccc3nc2n1CCCN1CCOCC1	-24	2	92*	-277	4	91*	10	8	-3	3	-5
CCCCSc1nnc(CSc2nc3nc(C)cc(C)n3n2)o1	3	2	-37	10	78*	-4	7	8	-6	-1	0
O=C(Nc1nnc(CSCc2ccccc2F)s1)c1cccc([N+](=O)[O-])c1	-7	-2	56*	-19	4	25	10	6	2	7	1
Cn1cc(/C=N/NC(=O)c2ccc(C#N)cc2F)c2ccccc21	2	0	12	1	7	0	x	x	x	x	x
SMILES	SENP1 FRET inh	HSP90 refold inh	SENP6 block	SENP8 block-1	SENP7 inh	SENP8 block-2	SENP8 conf	SENP6 confirm	SENP7 conf	Casp3 select	SENP luc ctr
COc1ccc(C2/C(=C(/O)c3ccc(Br)cc3)C(=O)C(=O)N2C)cc1 (stereo not given)	0	-5	5	-4	3	16	x	x	x	x	x
CCOc1ccc(OCc2ccc(C(=O)NN=Cc3ccc[nH]3)cc2)cc1	0	x	93*	-338	93*	71*	-1	0	3	16	29
CC(C)=CC(=O)Nc1nc2ccc([N+](=O)[O-])cc2s1	-8	3	x	14	x	x	x	x	x	x	x
COCc1cc(=O)[nH]c(Nc2nc3ccccc3o2)n1	1	3	-3	-151	6	-9	x	x	x	x	x
CCOc1nc(-c2ccccc2)ccc1-c1noc(-c2cccs2)n1	-29	0	-13	-101	-8	-13	x	x	x	x	x
CC(=Nc1ccc(C)c(C)c1)C1=C(O)CSC1=O	-23	3	54*	-18	9	22	58*	56*	82*	74*	64*
O=C1C(Nc2ccccc2)=C(N2CCCCC2)C(=O)c2ccccc21	-96	2	86*	83*	61*	59*	63*	79*	58*	95*	6
